Most compounds without a hit are left out; they make up all but 4.8% or so of the library.
pPAFAH inh = pPAFAH (human) enzyme inhibition. Q13093. recombinant pPAFAH, FP-rhodamine probe fluorescence polarization. inhibition, % at 3.39 µM. actives 1.5% (n = 330,000). AID 463082;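 active means inhibition above the mean inhibition across the screen plus 3 SD, cut at about 25% in these data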;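 further: inhibitors block binding of the rhodamine activity-based probe so polarization drops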
Target sequence (Q13093 whole entry, looked up): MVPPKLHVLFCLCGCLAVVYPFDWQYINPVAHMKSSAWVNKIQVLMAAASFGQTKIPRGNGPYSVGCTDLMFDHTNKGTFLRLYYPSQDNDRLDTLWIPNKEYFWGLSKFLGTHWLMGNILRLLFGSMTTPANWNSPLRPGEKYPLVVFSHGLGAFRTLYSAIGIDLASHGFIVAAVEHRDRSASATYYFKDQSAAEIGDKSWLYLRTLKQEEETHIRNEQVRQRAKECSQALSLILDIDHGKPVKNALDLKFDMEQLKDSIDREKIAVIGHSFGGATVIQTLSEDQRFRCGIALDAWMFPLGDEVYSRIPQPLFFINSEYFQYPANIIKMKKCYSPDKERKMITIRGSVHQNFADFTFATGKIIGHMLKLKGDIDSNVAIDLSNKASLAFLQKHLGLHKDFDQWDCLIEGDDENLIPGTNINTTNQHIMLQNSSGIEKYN
UCH37 inh = inhibitors of human deubiquitinating enzyme UCH37. Q9Y5K5. purified proteasome/UCH37, Ub-AMC cleavage fluorescence. inhibition, % (test concentration not listed). actives 0.33% (n = 330,000);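 active means mean inhibition over replicate wells above about 20%, limit read from the data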
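Assay system: Proteasome-bound UCH37. Buffer or medium: pH 7.4 Tris-HCl (50 mM) with ovalbumin, ATP-MgCl2, DTT. Incubation: 30 min preincubation with enzyme, 25 min cleavage at room temperature. Measured by: fluorescence, ex 355 nm, em 460 nm. Read-out basis: percent inhibition. Control set: wells without proteasome as full block, compound-free enzyme plus substrate as uninhibited.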
PAFAH1B2 FP inh = PAFAH1B2 (human) inhibition | actives 1.2% (n = 340,000) | inhibition, % at 3.39 µM | recombinant PAFAH1B2, FP-rhodamine activity probe, fluorescence polarization;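 active means inhibition above the mean of all tested compounds plus 3 SD, cut at about 24% in these data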
PAFAH1B3 FP inh = inhibitors of human PAFAH1B3; recombinant PAFAH1B3, FP-rhodamine probe, fluorescence polarization; inhibition, % at 3.39 µM; actives 0.28% (n = 340,000);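 active means inhibition above the screen-wide average of all tested compounds plus 3 SD, cut at about 25% in these data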
Target sequence (Q15102 whole entry, looked up): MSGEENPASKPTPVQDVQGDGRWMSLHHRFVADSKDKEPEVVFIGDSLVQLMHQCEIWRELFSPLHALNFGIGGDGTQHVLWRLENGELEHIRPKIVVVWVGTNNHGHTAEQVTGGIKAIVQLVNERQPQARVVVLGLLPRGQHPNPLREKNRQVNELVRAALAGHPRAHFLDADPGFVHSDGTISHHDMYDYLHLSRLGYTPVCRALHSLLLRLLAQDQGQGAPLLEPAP
PAFAH2 FP inh = PAFAH2 (human) inhibition; Q99487; recombinant PAFAH2, FP-rhodamine activity probe, fluorescence polarization; inhibition, % at 3.39 µM; actives 0.99% (n = 340,000); AID 492956;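 active means inhibition above the mean over all tested compounds plus 3 SD, cut at about 30% in these data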;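 further: inhibitors block probe labeling of enzyme so polarization drops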
NR3A LBD binder = NR3A (human) ligand-binding domain modulation. AID 1259313. Tm shift relative to glycine control, % at 25 µM. NR3A LBD differential scanning fluorimetry, Tm shift; 0% = protein alone, 100% = glycine-bound protein. actives 2.5% (n = 340,000);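 active means melting temperature shift of at least 10% of the positive control shift, at one fixed dose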
pPAFAH FP conf = confirmation of human plasma PAF acetylhydrolase (pPAFAH) inhibitors; shares compounds with pPAFAH inh; recombinant pPAFAH, FP-Rh probe fluorescence polarization; inhibition, % at 3.39 µM; actives 72% (n = 2,300); AID 463230;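 active means mean inhibition of the triplicate above the hit cutoff set for the earlier primary screen, cut at about 25% in these data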
A number is an active result; 0 = inactive; - = no result given; ! = not confirmed by another sample.

SMILES	pPAFAH inh	UCH37 inh	PAFAH1B2 FP inh	PAFAH1B3 FP inh	PAFAH2 FP inh	NR3A LBD binder	pPAFAH FP conf
COC(=O)NN=Cc1cn(CCOc2ccc(OC)cc2)c2ccccc12	-	0	-	-	-	-	-
COc1ccc(OCC(=O)NN=c2oc3c(OC)cccc3cc2C(N)=O)cc1	-	0	-	-	-	-	-
Cc1ccsc1C=NNC(=S)NCCc1ccccc1	-	0	-	-	-	-	-
Cc1ccc(S(=O)(=O)NCCSc2ncccn2)cc1	0	0	0	0	0	0	-
N[C@@H](Cc1cc(I)c(Oc2ccc(O)c(I)c2)c(I)c1)C(=O)O	69!	0	0	0	0	0	71
Cn1c2ccccc2c2cc(/C=N/NC(=O)c3cc(O)ccc3O)ccc21	57	-	30	59	0	26	28
O=C(N/N=C1/CCSC1)c1cc(Br)ccc1O	37	-	0	0	0	0	0
O=[N+]([O-])c1cccc(C=Nn2cnnc2)c1	-	0	-	-	-	-	-
Cc1ccc(C)c(OCC(=O)NN=Cc2ccsc2)c1	-	0	-	-	-	-	-
CC(=NO)C1(C)N(O)C(C)(C)C(c2ccco2)=[N+]1[O-] (centres undefined)	-	0	-	-	-	-	-
Cc1ccc(/C(O)=C2/C(=O)C(=O)N(CC(=O)O)C2c2ccc([N+](=O)[O-])cc2)cc1 (centres undefined)	36.6	-	0	0	0	0	0
Cc1ccc(C)c(NC(=O)CC2Sc3ccccc3NC2=O)c1 (centres undefined)	-	-	0	0	0	0	-
O=C1NC(=S)/C(=C\c2ccc(-c3ccccc3Cl)o2)S1	70	0	0	0	41	0	79
O=C1C(CSCc2ccccc2)NC(=S)N1c1ccccc1 (centres undefined)	37.1	0	-	-	-	0	0
CC(NC(=S)Nc1cccc(F)c1)C(c1cccs1)N1CCOCC1 (centres undefined)	46.7	0	0	0	0	0	0
CN(CCO)c1ccc(C=NNc2ccc([N+](=O)[O-])cc2S(=O)(=O)Nc2ccccc2C(=O)O)cc1	49	0	-	-	-	26	55
CCCCNC(=O)c1sc(=S)n2c1[nH]c(=O)c1ccccc12	35	0	26	31	38	0	63
O=C(c1ccco1)N1CCN(c2ccc(F)cc2)CC1	0	0	0	0	0	0	-
Nc1nonc1C(=O)NN=Cc1ccncc1	-	0	-	-	-	-	-
COc1cccc(OCCn2c(C)c(C=Nn3cnnc3)c3ccccc32)c1	-	0	-	-	-	-	-
O=C(Nc1cccc(F)c1)c1ccc(-c2ccccc2Cl)o1	0	0	0	0	0	0	-
Cc1cc(/C=C2\SC(=S)NC2=O)c(C)[nH]1	46	0	0	0	0	0	0
COc1ccc(CC(=O)NN=Cc2c(C)n(C)c3ccccc23)cc1OC	-	0	-	-	-	-	-
CCCCCCc1c(C)c2ccc(OCC(=O)N[C@@H](Cc3ccccc3)C(=O)O)cc2oc1=O	38.3	0	0	0	0	0	0
O=c1c(O)c(-c2cc(O)c(O)c(O)c2)oc2cc(O)cc(O)c12	66	0	32	41	0	27	81
SMILES	pPAFAH inh	UCH37 inh	PAFAH1B2 FP inh	PAFAH1B3 FP inh	PAFAH2 FP inh	NR3A LBD binder	pPAFAH FP conf
COc1cc(C=NOCC(=O)Nc2cc(C)cc(C)c2)ccc1OCc1ccc(Cl)cc1	-	0	-	-	-	-	-
O=C(NCCc1ccccc1)c1ccc2c(=O)[nH]c3c(C(=O)NCC4CCCO4)sc(=S)n3c2c1 (centres undefined)	71	-	50	30	0	0	84
CCc1nnc(NS(=O)(=O)c2ccc(NC(=S)NC(=O)/C=C/c3ccccc3)cc2)s1	0	0	0	0	0	0	-
CCCc1ccc2oc(C(=O)N3CCC(O)CC3)c(C)c2c1	39	0	0	0	0	0	0
Cc1cc(C(=O)CSc2nc(N)cc(=O)[nH]2)c(C)n1CCc1ccc(F)cc1	61.3	0	0	0	0	0	61.5
C/C(=N\OC(=O)c1ccc(F)cc1)c1sc(-c2ccc(Cl)cc2)nc1C	0	-	0	0	0	0	-
COc1ccccc1NC(=O)CSc1sc2c(O)cc(=O)[nH]c2c1C#N	38.8	0	0	0	0	0	0
CSc1nc(SCCO)c2sc3nc(-c4ccco4)c4c(c3c2n1)CC(C)(C)OC4	-	0	0	0	0	0	-
Cn1c(SCC(=O)c2ccc(O)c(O)c2)nnc1-c1ccccc1	-	0	0	0	0	0	-
COc1cc(C=NNc2ccc(S(=O)(=O)Nc3ccccc3C(=O)O)cc2[N+](=O)[O-])ccc1O	63	22	31	0	48	19	78
Cc1ccccc1C(=O)NN=C1SCC(=O)N1Cc1ccco1	-	0	-	-	-	-	-
CCC(=O)OC1(C)C(=O)C=C2C=C(c3ccsc3)OC=C2C1=O (centres undefined)	48.2	0	0	0	0	0	33.8
Cc1cc(C)nc(N/N=C/C2=C(N3CCOCC3)C(=C\c3ccc(Cl)cc3)/CC2)n1	62	-	0	0	0	0	98
O=[N+]([O-])c1nn(-c2ccc3c(c2)OCCO3)n(O)c1=NCCCO	0	0	0	0	0	0	-
CC(OC(=O)c1ccccc1Nc1ccc(SC(F)F)cc1)C(N)=O (centres undefined)	35.3	0	0	0	0	0	0
N[C@@H](Cc1cc(I)c(Oc2cc(I)c(O)c(I)c2)c(I)c1)C(=O)O	44	0	-	-	-	0	39
Cc1cc(C)cc(NS(=O)(=O)c2csc(C(N)=O)c2)c1	0	0	0	0	0	0	-
CCOC(=O)c1ccc(N2C(=O)CC(Sc3ncccn3)C2=O)cc1 (centres undefined)	40.4	0	0	0	0	0	0
O=C(COC(=O)C1CCC1)Nc1cccc(S(=O)(=O)N2CCOCC2)c1	0	0	0	0	0	0	-
COc1ccc(NC(=S)NN=C2CCCc3c(C)cc(C)cc32)cc1	-	0	-	-	-	-	-
Oc1ccc(-c2nc(-c3ccc(O)c(O)c3)cs2)cc1	49	0	0	0	0	21	38
CC(CC(=O)Nc1ccc(N(C)C)cc1)=NNC(=O)C(=O)NCc1ccccc1	-	0	-	-	-	-	-
CCOC(=O)Cc1cc(=O)[nH]c(N=C(N)Nc2ccc(C)c(C)c2)n1	-	0	-	-	-	-	-
C[C@H](NC(=O)c1[nH]cnc1C(=O)Nc1cccc(Cl)c1)c1ccccc1	0	0	0	0	0	0	-
Cc1ccc2nc(/C(C#N)=C/c3ccc(O)c(O)c3)[nH]c2c1	65.4	-	0	46.6	0	18.9	78.9
Nc1c(C(=O)Nc2nc3ccccc3s2)sc2nc(-c3cccs3)ccc12	50	0	0	0	0	28	43
Cc1cc(/C=C2\SC(=S)NC2=O)c(C)n1-c1cccc(O)c1	45	0	0	0	0	0	49
COc1cccc(C=NNc2nncc(-c3ccccc3)n2)c1	-	0	-	-	-	-	-
CCc1ccc(NC(=O)Nc2ccc3c(c2)N(C)C(=O)CS3)cc1	37.1	0	0	0	0	0	0

Screening results deposited in PubChem BioAssay by several laboratories.
